Bioassay records: PubChem, several laboratories
UBC9 SUMO inh: blocks human SUMOylation mediated by UBC9; P63279; HTRF SUMOylation assay, SAE1/SAE2 + UBC9, in vitro; inhibition, % at 35 µM; 0.36% of 290,000 active; in the data active means inhibition above about 50%, passing the limit was not always enough
Target sequence (P63279 whole entry, looked up): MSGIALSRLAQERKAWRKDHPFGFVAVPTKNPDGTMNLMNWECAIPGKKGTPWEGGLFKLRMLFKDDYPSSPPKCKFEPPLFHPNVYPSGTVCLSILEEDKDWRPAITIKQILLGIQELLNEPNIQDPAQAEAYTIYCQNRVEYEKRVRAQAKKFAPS
A3A deaminase: blocks human APOBEC3A ssDNA deamination. recombinant A3A, FAM/TAMRA ssDNA deamination fluorescence. inhibition, % at 20 µM. 0.41% of 330,000 active. AID 493011;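 active means at least 40% inhibition at 20 µM here, with at most 30% in a related deaminase screen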;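 further: plate controls were A3A with DMSO for no effect and wells lacking A3A enzyme for full effect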
Target sequence (P31941 whole entry, looked up): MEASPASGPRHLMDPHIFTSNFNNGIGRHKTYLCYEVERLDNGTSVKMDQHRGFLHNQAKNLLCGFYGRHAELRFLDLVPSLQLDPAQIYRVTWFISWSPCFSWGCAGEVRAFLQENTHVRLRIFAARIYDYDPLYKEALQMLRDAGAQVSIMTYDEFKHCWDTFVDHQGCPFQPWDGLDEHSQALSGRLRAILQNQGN
HKDC1 inhibitor: inhibitors of human hexokinase HKDC1. Q2TB90. recombinant HKDC1, G6PDH/diaphorase resazurin coupled fluorescence. inhibition, % at 20 µM. 0.16% of 340,000 active. AID 493160;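 active means inhibition above about 35% when tested at 20 µM, limit read from the data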;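 further: plate controls were DMSO wells with enzyme for no effect and DMSO wells lacking enzyme for full effect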
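Assay system: in-house recombinant HK5 (HKDC1) enzyme. Input: HKDC1 at 5 µg/mL. Medium: Tris pH 8.0 buffer with MgCl2, Tween-20, BSA, BME. Dosing: single 20 µM dose. Schedule: 90 min reaction incubation at room temperature, dark. Signal: resazurin-to-resorufin fluorescence via G6PDH and diaphorase coupling, 525/613 nm. Controls: DMSO-enzyme wells negative, buffer-substituted wells positive.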
PfGluPho inh: PfG6PD (Plasmodium falciparum) enzyme inhibition; PfGluPho enzyme, NADPH resazurin-diaphorase fluorescence; AID 504690; 0.78% of 350,000 active; inhibition, % at 20 µM;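 active means inhibition reaching at least a set limit at 20 µM in the primary screen, cut at about 59% in these data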;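 further: 0% = DMSO wells with substrate and 100% = DMSO wells lacking glucose-6-phosphate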
M18AAP inhibitor: blocks P. falciparum M18 aspartyl aminopeptidase; recombinant PfM18AAP, H-Glu-NHMec fluorogenic cleavage; inhibition, % at 7.35 µM; 1.2% of 290,000 active; AID 1822;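 active means inhibition above the campaign mean inhibition over all tested compounds plus 3 SD, cut at about 28% in these data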;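 further: 0% = plate median of test compound wells and 100% = 2 mM ZnCl2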
A3G deaminase: APOBEC3G (human) deaminase inhibition | recombinant A3G, ssDNA deamination FAM/TAMRA fluorescence | AID 493012 | 0.28% of 330,000 active | inhibition, % at 20 µM | Q9HC16;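 active means inhibition of at least 40% at 20 µM, with no more than 30% in the related APOBEC3A deaminase screen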;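 further: plate controls were DMSO wells with A3G for no effect and wells lacking A3G enzyme for full effect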
Target sequence (Q9HC16 whole entry, looked up): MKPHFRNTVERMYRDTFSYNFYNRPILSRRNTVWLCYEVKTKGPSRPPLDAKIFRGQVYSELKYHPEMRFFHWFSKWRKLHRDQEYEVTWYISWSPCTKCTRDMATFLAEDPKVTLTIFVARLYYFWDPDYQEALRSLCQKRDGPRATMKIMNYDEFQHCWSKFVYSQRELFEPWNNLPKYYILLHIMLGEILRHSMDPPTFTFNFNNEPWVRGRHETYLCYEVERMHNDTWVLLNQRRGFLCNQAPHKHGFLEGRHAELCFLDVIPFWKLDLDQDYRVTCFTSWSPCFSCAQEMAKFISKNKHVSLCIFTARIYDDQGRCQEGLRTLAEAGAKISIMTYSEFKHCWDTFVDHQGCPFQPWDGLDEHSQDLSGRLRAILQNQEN
PfGluPho conf: PfG6PD inhibition, single-dose confirmed | inhibition, % at 20 µM | AID 504753 | recombinant PfGluPho, NADPH-diaphorase-resazurin fluorescence | 34% of 2,400 active | shares compounds with PfGluPho inh;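 active means inhibition of at least 50% at 20 µM in any single replicate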;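 further: 0% = DMSO with substrate and 100% = DMSO lacking glucose-6-phosphate substrate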
Diaph ctr 10uM: diaphorase inhibition or oxidation at 10 uM NADPH. inhibition, % at 20 µM. diaphorase-coupled resazurin reduction, fluorescence, NADPH 10 uM. 39% of 820 active. shares compounds with PfGluPho inh;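 active means average inhibition reaching 50% or more with the compound at 20 µM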;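 further: resorufin red fluorescence formed as diaphorase reduces resazurin using NADPH; 0% = DMSO with enzyme and 100% = DMSO without enzyme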
Diaphorase 30uM: counter-screen for P. falciparum G6PD inhibitors: diaphorase inhibitors, oxidizers; 29% of 820 active; inhibition, % at 20 µM; shares compounds with PfGluPho inh; Diaphorase/resazurin coupled assay, resorufin fluorescence, 30 uM NADPH; AID 504863;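 active means inhibition averaging 50% or more, tested at 20 µM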;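 further: 0% = DMSO with enzyme and 100% = DMSO wells lacking diaphorase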
Numbers without * were called inactive; ? = inconclusive; / = no result shown. Only some compounds are listed: those with a hit (about 2.4% of all), similar ones and a draw of the others.

SMILES | UBC9 SUMO inh | A3A deaminase | HKDC1 inhibitor | PfGluPho inh | M18AAP inhibitor | A3G deaminase | PfGluPho conf | others
O=C(NCc1cccs1)Nc1cccc(Cl)c1 | / | 0 | 6 | 22 | 6 | 1 | /
Cc1ccc(S(=O)(=O)Nc2ccccc2-c2ccccc2)cc1 | -10 | 0 | 3 | 76* | -9 | -5 | 32
COc1ccc(-c2cn3ccccc3n2)cc1 | 22 | 0 | -2 | 30 | 0 | -1 | /
CN1CCN(C(=O)C2=C[C@@H](c3ccccc3)C[C@@H](OCc3ccc(CO)cc3)O2)CC1 | -10 | 1 | 3 | -5 | 2 | 6 | /
Cc1cc(-n2cnc3c(=O)[nH]cnc32)ccc1N | 22 | -1 | -7 | -2 | -5 | -6 | /
c1ccc(-c2ccc(C3=Nn4c(Cn5nnc6ccccc65)nnc4SC3)cc2)cc1 | -15 | 1 | -8 | 72* | 13 | 28 | 13
CCn1c(C)[n+](CC)c2ccc(S(=O)(=O)N(C)C)cc21 | 11 | 85 | -7 | 6 | -10 | 36 | /
Cn1c(Cc2cccs2)nnc1SCC(=O)Nc1ccccc1F | / | 1 | -3 | 0 | / | -5 | /
O=c1[nH]c(Nc2ccccc2)cc2cc(Br)ccc12 | / | -7 | 8 | 5 | / | -8 | /
CN(C)c1ccc(NC(=O)c2cc3c(=O)n4ccccc4nc3n2C)cc1 | / | -7 | 11 | 62* | -6 | -7 | 8
Cc1cnc(C=NNC(N)=S)c2cccc(N)c12 | / | / | 31 | 106* | / | / | 66* | Diaph ctr 10uM=-8;Diaphorase 30uM=-6
O=[N+]([O-])c1ccc2nc(-c3ccccc3)[nH]c2c1 | 2 | -3 | 7 | 68* | 8 | -7 | 21
O=C(CN1CCN(S(=O)(=O)c2ccc(Br)cc2)CC1)N/N=C/c1ccncc1 | 8 | -4 | -2 | 4 | 2 | -4 | /
CCCCN(CC)CCCNC(=O)c1cn(CC)c2ccc(S(=O)(=O)N3CCc4ccccc4C3)cc2c1=O | 20 | -3 | -3 | 14 | 0 | -9 | /
Cc1onc(-c2ccccc2)c1C(=O)N/N=C/c1cn(C)c2ccccc12 | 23 | -4 | 4 | 90* | -4 | -10 | 71* | Diaph ctr 10uM=68*;Diaphorase 30uM=58*
CC(Nc1cc(N2CCN(S(=O)(=O)N(C)C)CC2)ccc1[N+](=O)[O-])c1ccccc1 (stereo unspecified) | 9 | -3 | 0 | 88* | -2 | -11 | 23
Nc1cccc(-c2nc3ccc(C(=O)c4ccccc4)cc3[nH]2)c1 | -3 | -7 | 2 | 62* | -2 | -5 | 14
COc1cccc2cc(C(=O)C3=C(O)C(=O)N(CCN(C)C)C3c3ccc(Cl)cc3)oc12 (stereo unspecified) | 10 | -4 | 2 | -13 | 5 | -6 | /
Cc1nc2ccc(NC(=O)COc3ccccc3)cc2s1 | 5 | / | 1 | -10 | 5 | / | /
Cc1ccc(S(=O)(=O)NC2=C(N3CCN(Cc4ccccc4)CC3)C(=O)c3ccccc3C2=O)cc1 | 8 | 0 | 6 | 7 | 4 | -6 | /
O=C(CCC(=O)OCC(=O)c1ccc(C(F)(F)F)cc1)OCC(=O)c1ccc(C(F)(F)F)cc1 | 14 | -2 | -21 | -6 | -2 | -4 | /
Cc1c(Cl)c([N+](=O)[O-])nn1CC(=O)NCc1ccc(Cl)cc1 | 4 | -3 | 9 | -17 | 2 | -5 | /
O=C(O)c1ccc(NC2=C/C(=N/S(=O)(=O)c3cccs3)c3ccccc3C2=O)cc1 | / | / | / | 106* | / | / | 101* | Diaph ctr 10uM=85*;Diaphorase 30uM=84*
COC(=O)NNC(=O)COc1ccc(Br)c(C)c1 | -8 | -6 | -4 | 7 | -6 | -5 | /
Cc1onc(-c2ccccc2)c1C(=O)N/N=C/c1cc(Br)c(O)c(Br)c1 | 12 | -4 | 3 | -4 | 2 | -7 | /
SMILES | UBC9 SUMO inh | A3A deaminase | HKDC1 inhibitor | PfGluPho inh | M18AAP inhibitor | A3G deaminase | PfGluPho conf | others
Cc1cccnc1Nc1nc(-c2ccc(F)cc2)cs1 | -19 | 4 | -5 | 33 | -2 | 4 | /
Nn1cnnc1N/N=C\c1ccc(-c2ccccc2[N+](=O)[O-])o1 | 98* | / | -2 | 81* | 54* | / | 53* | Diaph ctr 10uM=74*;Diaphorase 30uM=57*
Cc1ccc(C(=O)N2CC3(C)CN(C(=O)c4ccc(C)cc4)CC(C)(C2)C3=O)cc1 | 4 | -1 | -5 | -12 | -3 | -9 | /
COc1ccc(CNS(=O)(=O)c2ccc(C)cc2)cc1 | / | -3 | 1 | 15 | / | -7 | /
COc1ccc(CN(C)S(=O)(=O)c2nnc(NC(=O)c3ccc(C)cc3)s2)cc1OC | -21 | -2 | 1 | 88* | -15 | -4 | 70* | Diaph ctr 10uM=39;Diaphorase 30uM=27
CCc1c(C)nc2c(Br)cccc2c1SCCC#N | -3 | -4 | -1 | 59* | -8 | -3 | -5
CCC(C)(C)c1nnc(NC(=O)c2cccc([N+](=O)[O-])c2)s1 | -12 | 1 | -3 | 116* | -10 | 0 | 88* | Diaph ctr 10uM=93*;Diaphorase 30uM=64*
O=C(Nc1ccc(OCC(F)(F)C(F)F)c(C(F)(F)F)c1)c1ccc(Cl)cc1 | / | 2 | 3 | 86* | 0 | 1 | -2
CCc1nnc(NC(=O)NC(C)(C)C)s1 | 12 | 0 | 4 | -10 | -2 | 1 | /
O=c1c(Br)ccc(Br)cc1Br | / | / | 32 | 66* | / | / | 45
C=C(C)C(=O)N1CC2(CC(c3cccc(NC(=O)CC)c3)=NO2)C[C@H]1C(N)=O (stereo partly specified) | 27 | 1 | 1 | 4 | / | 15 | /
O=c1ccc2cc3c4c(c2o1)CCCN4CCC3 | 27 | 5 | 10 | 32 | 10 | -8 | /
CN1c2ccccc2N(C)C1(C)c1ccccc1 | -2 | / | 22 | 64* | 4 | / | 10
CC(C)N(C)C1=CC(=O)C(N(C)C(C)C)=CC1=O | / | / | 4 | 67* | / | / | 6
COc1cccc(/C=C2/CCC(CN(C)C)C2=O)c1 (stereo unspecified) | / | / | 17 | 70* | / | / | 39
CN(C(=S)Nc1ccc(SC(F)F)cc1)c1ccc(O)cc1 | ? | -1 | 4 | 70* | 22 | 27 | -17
Cc1cc(C2(O)C(=O)Nc3ccccc32)ccc1F (stereo unspecified) | 10 | 1 | 1 | -8 | -3 | -3 | /
Nc1nnc(SCC(=O)Nc2cccc(Cl)c2)s1 | / | 3 | -1 | 20 | / | 2 | /
Cc1ccc(N2CCN(C(=S)c3ccc(-c4ccccc4[N+](=O)[O-])o3)CC2)cc1 | 23 | -2 | 11 | 60* | 7 | 2 | 29
O=C(c1ccccc1Cl)N(C(=O)c1ccccc1Cl)c1nccc(-c2cccs2)n1 | -1 | 0 | 8 | 110* | -2 | -1 | 69* | Diaph ctr 10uM=73*;Diaphorase 30uM=65*
COc1ccc(-n2cc(-c3ccc(Br)cc3)[nH]c2=S)cc1 | -5 | -2 | -7 | 13 | 14 | -2 | /
Brc1ccc(-c2c(-c3ccsc3)sc3ccccc23)cn1 | / | -2 | 3 | 7 | / | -9 | /
COc1cc2c(cc1OC)CN(S(=O)(=O)/C=C/c1ccccc1)CC2 | -15 | -2 | -3 | 7 | -1 | -9 | /
